In brackets after ≈: the same amount, converted by molar mass.
Experiments:
Plasmodium falciparum = assay: In vitro antimalarial activity against Plasmodium falciparum FCR3; type: functional, organism-based
Method in brief: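 P. falciparum FCR-3 kept in candle jars in RPMI 1640 with 10% human serum, sorbitol-synchronized for at least three cycles. Serially diluted compounds plus ring-stage parasitized cells (0.5-1% parasitemia, 5-10% hematocrit), 37 °C for 24 h, then 2 μCi [3H]hypoxanthine added and incubated 24 h more. Cells harvested, scintillation counted, drug-free parasitized controls run alongside.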

[1] = Partition coefficient (logP); type: physicochemical; conditions: octanol/water
Method in brief: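 log P estimated from C-18 HPLC retention index. Retention times taken on thermospray LC/MS, isocratic 50% (v/v) methanol in water with 0.1 M ammonium acetate at 1 mL/min, positive ion, filament on, vaporizer tip 7 °C below take-off temperature, block 184 °C.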

logP [1]	Structure (SMILES)	IC50 (Plasmodium falciparum) [µg/mL]	logP ([1]; read-out: logP)
–	CCO[C@H]1O[C@@H]2O[C@@]3(C)CC[C@H]4[C@H](C)[C@@H](O[C@H]5O[C@@H](C(=O)O)[C@H](O)[C@@H](O)[C@@H]5O)C[C@@H]([C@H]1C)[C@@]24OO3	0.0893 (≈ 0.177 µM)	0.61
–	CCO[C@H]1O[C@@H]2O[C@@]3(C)CC[C@H]4[C@H](CO[C@H]5O[C@@H](C(=O)O)[C@H](O)[C@@H](O)[C@@H]5O)CC[C@@H]([C@H]1C)[C@@]24OO3	6 (≈ 11.9 µM)	1.05
–	CCO[C@H]1O[C@@H]2O[C@@]3(C)CC[C@H]4[C@H](C)[C@H](O[C@H]5O[C@@H](C(=O)O)[C@H](O)[C@@H](O)[C@@H]5O)C[C@@H]([C@H]1C)[C@@]24OO3	6.56 (≈ 13 µM)	0.93
–	C[C@H]1[C@H](O[C@@H]2O[C@H](C(=O)O)C(O)[C@H](O)C2O)O[C@@H]2O[C@H]3CC[C@H]4[C@H](C)CC[C@@H]1[C@@]24OO3 (stereo partly drawn)	6 (≈ 13.4 µM)	1.08
–	C[C@H]1[C@@H](O[C@@H]2O[C@H](C(=O)O)C(O)[C@H](O)C2O)O[C@@H]2O[C@H]3CC[C@H]4[C@H](C)CC[C@@H]1[C@@]24OO3 (stereo partly drawn)	0.255 (≈ 0.571 µM)	1.8
–	CCO[C@H]1O[C@@H]2O[C@@]3(C)CC[C@H]4[C@H](C)[C@@H](O)C[C@@H]([C@H]1C)[C@@]24OO3	–	1.93
–	CCO[C@H]1O[C@@H]2O[C@@]3(C)CC[C@H]4[C@H](CO)CC[C@@H]([C@H]1C)[C@@]24OO3	–	2.08
–	CCO[C@H]1O[C@@H]2O[C@@]3(C)CC[C@H]4[C@H](C)[C@H](O)C[C@@H]([C@H]1C)[C@@]24OO3	–	2.14
–	CCO[C@H]1O[C@@H]2O[C@@]3(C)C[C@H](O)[C@H]4[C@H](C)CC[C@@H]([C@H]1C)[C@@]24OO3	–	2.7
–	CCO[C@H]1O[C@@H]2O[C@@]3(C)CC[C@H]4[C@H](C)CC[C@@H]([C@H]1C)[C@@]24OO3 [ARTEMOTIL]	0.0013 (≈ 0.00416 µM)	3.89
2.45	C[C@H]1[C@@H](O)O[C@@H]2O[C@@]3(C)CC[C@H]4[C@H](C)CC[C@@H]1[C@@]24OO3 [ARTENIMOL]	0.0107 (≈ 0.0376 µM)	–
